# Results of several laboratories.
# Lines come from different studies, so protocols differ.
# Target: Tyrosine-protein kinase Lck (LCK, Homo sapiens, UniProt P06239)
Structure (SMILES),test,conditions,remaining binding
O=C(Nc1c[nH]nc1C(=O)NC1CCNCC1)c1cc(F)cc(F)c1,"binding, competition with immobilised ligand",1 µM,100%
CNC(=O)[C@@H]1CC[C@@H](n2c(-c3ccc4cnccc4c3)nc3ccc(C(=O)NCc4cccc(C(N)=O)c4)cc32)C1,"binding, competition with immobilised ligand",1 µM,94%
O=C(NCCCN1CCOCC1)c1ccc(Nc2nccc(-c3cc4ccccc4s3)n2)cc1,"binding, competition with immobilised ligand",1 µM,76%
COc1ccc2c(c1)O[C@@H](c1ccc(OC)c(OC)c1)C[C@H]2NC(=O)C1(c2ccc3c(c2)OC(F)(F)O3)CC1,"cell-free assay, competition with immobilised ligand",1 µM,100%
COc1ccnn2ncc(-c3ccnc(N(C)C)n3)c12,binding,1 µM,94%
COc1ncc2cc3ccccc3nc2c1C#N,"binding, competition with immobilised ligand",5 µM,93%
c1cnn2ncc(-c3ccnc(N4CCC45COC5)n3)c2c1,binding,1 µM,99%
CCCOc1ccc([C@H]2[C@H](C(=O)O)[C@@H](c3ccc4c(c3)OCO4)CN2CC(=O)Nc2c(CC)cccc2CC)cc1,"cell-free assay, competition with immobilised ligand",1 µM,100%
C=CC(=O)N1CCC(C(=O)NCC(=O)N2CCN(c3nc(-c4cnc(N)nc4C(F)F)nc(N4CCOCC4)n3)CC2)CC1,"binding, competition with immobilised ligand",1 µM,90%
O=C(NCCCN1CCOCC1)c1ccc(Nc2ncc(Cl)c(-c3ccc(Cl)s3)n2)cc1,"binding, competition with immobilised ligand",1 µM,100%
C[C@H]1CCN(c2nccc(-c3cnn4ncccc34)n2)C1,binding,1 µM,98%
CCN1CCN(Cc2ccc(C(=O)Nc3ccc(C)c(Oc4ccc5c(c4)CC(=O)N5)c3)cc2C(F)(F)F)CC1,"binding, competition with immobilised ligand",1 µM,22%
COc1ccc2cc(OCC3(C(=O)O)CN(C(=O)c4ccc(F)cc4)C3)ccc2c1,"cell-free assay, competition with immobilised ligand",1 µM,80%
O=C(c1ccc(Nc2ncc(Cl)c(-c3ccc(Cl)s3)n2)cc1)N1CCC(N2CCCC2)CC1,"binding, competition with immobilised ligand",1 µM,32%
CNC(=O)c1ccc(Nc2ncc(C(F)(F)F)c(NCc3nccnc3N(C)S(C)(=O)=O)n2)cc1,"cell-free assay, competition with immobilised ligand",0.1 µM,87%
FC(F)(F)Oc1cccc(-c2cnc3ccc(-c4ccncc4)nn23)c1,"cell-free assay, competition with immobilised ligand",5 µM,35%
